Converted amounts (≈) assume the structure as drawn.
Experiments:
[1] = Lipophilicity, log D of the compound; format: physicochemical; conditions: octanol/water
Procedure, shortened: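 LogD was either measured or calculated with an internal logD model.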

[2] = Solubility of the compound at pH 6.5; format: physicochemical; conditions: buffer
[3] = Permeability in RRCK cells; format: ADME, cell-based, Canis lupus familiaris, MDCKII-LE; conditions: dog, MDCK; read-out: permeability
Procedure, shortened: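 Transcellular permeability across Ralph Russ canine kidney (RRCK) cell monolayers, reported as x10^-6 cm/sec.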

[4] = Volume of distribution at steady state in rat; format: ADME; conditions: in vivo, read-out: Vdss
[5] = Oral bioavailability in rat; format: ADME, organism-based; conditions: in vivo
[6] = Volume of distribution at steady state in dog; format: ADME, Canis lupus familiaris; conditions: in vivo, read-out: Vdss
[7] = Oral bioavailability in dog; format: ADME, organism-based, Canis lupus familiaris; conditions: in vivo

Structure (SMILES): CC(=O)N1CC(Oc2cc(-c3cnnc4c3ncn4C(C)C)ccc2F)C1
- logD [1]: 1.6

Structure (SMILES): CCn1cnc2c(-c3ccc(F)c(-c4ccc(C(=O)N(C)C)cc4)c3)cnnc21
- logD [1]: 2.5

Structure (SMILES): CCn1cnc2c(-c3ccc(F)c(-c4ccc(S(C)(=O)=O)cc4OC)c3)cnnc21
- logD [1]: 2.5

Structure (SMILES): CCn1cnc2c(-c3ccc(F)c(-c4ccc(S(=O)(=O)CC)cc4F)c3)cnnc21
- logD [1]: 2.6

Structure (SMILES): CCn1cnc2c(-c3ccc(F)c(-c4ccc5c(c4)CN(C)C5=O)c3)cnnc21
- logD [1]: 2.7

Structure (SMILES): CCn1cnc2c(-c3ccc(F)c(Oc4cccc(S(=O)(=O)CC)c4)c3)cnnc21
- logD [1]: 2.3

Structure (SMILES): CCn1cnc2c(-c3ccc(F)c(-c4ccc(S(=O)(=O)CC)cc4OC)c3)cnnc21 [DARIGABAT]
- logD [1]: 2.7
- solubility [2]: 95 µM (≈ 41.8 µg/mL)
- Papp [3]: 17 ×10⁻⁶ cm/s
- Vd [4]: 2.1 L/kg
- bioavailability [5]: 99%
- Vd [6]: 3.4 L/kg
- bioavailability [7]: 130%

Structure (SMILES): CCS(=O)(=O)c1ccc(-c2cc(-c3cnnc4c(OC)cnn34)ccc2F)cc1
- logD [1]: 2.8

Structure (SMILES): CCn1cnc2c(-c3ccc(F)c(OCc4ccccn4)c3)cnnc21
- logD [1]: 2.5

Structure (SMILES): CCn1cnc2c(-c3ccc(F)c(-c4cc(C(=O)NC)ccc4F)c3)cnnc21
- logD [1]: 3

Structure (SMILES): CCn1nnc2c(-c3ccc(F)c(-c4ccc(S(=O)(=O)CC)cc4)c3)cnnc21
- logD [1]: 3.3

Structure (SMILES): CCn1cnc2c(-c3ccc(F)c(Oc4ccc(C#N)cn4)c3)cnnc21
- logD [1]: 2.3

Structure (SMILES): CCn1cnc2c(-c3ccc(F)c(Oc4cnc(C#N)nc4)c3)cnnc21
- logD [1]: 2

Structure (SMILES): Cc1cc(-c2cc(-c3cnnc4c3ncn4C(C)C)ccc2F)ccn1
- logD [1]: 3.1

Structure (SMILES): CCn1cnc2c(-c3ccc(F)c(-c4ccc5c(c4)C(=O)N(C)C5)c3)cnnc21
- logD [1]: 2.6

Structure (SMILES): CCn1cnc2c(-c3ccc(F)c(Oc4ccnc(C)c4)c3)cnnc21
- logD [1]: 2.6

Structure (SMILES): CCn1cnc2c(-c3ccc(F)c(-c4ccc(S(=O)(=O)C5COC5)cc4OC)c3)cnnc21
- logD [1]: 2.2

Structure (SMILES): CCn1cnc2c(-c3ccnc(Oc4cccc(S(=O)(=O)CC)c4)c3)cnnc21
- logD [1]: 1.6

Structure (SMILES): CCn1cnc2c(-c3ccnc(Oc4ccccc4)c3)cnnc21
- logD [1]: 2.6

Structure (SMILES): CCn1cnc2c(-c3ccc(F)c(-c4cccc(C(=O)NC)c4)c3)cnnc21
- logD [1]: 2.8

Structure (SMILES): CCn1cnc2c(-c3ccnc(OC)c3)cnnc21
- logD [1]: 1.5

Structure (SMILES): CCn1cnc2c(-c3ccc(F)c(-c4ccc(S(=O)(=O)CC)cc4)c3)cnnc21
- logD [1]: 2.9

Structure (SMILES): CCc1cnn2c(-c3ccc(F)c(-c4ccc(S(=O)(=O)CC)cc4)c3)cnnc12
- logD [1]: 3.5

Structure (SMILES): CCn1cnc2c(-c3ccc(Cl)c(-c4ccc(S(=O)(=O)CC)cc4OC)c3)cnnc21
- logD [1]: 3.1

Structure (SMILES): CCc1cnn2c(-c3ccc(F)c(-c4ccc(S(=O)(=O)CC)cc4)c3)ccnc12
- logD [1]: 3.9

Structure (SMILES): CCn1cnc2c(-c3ccc(F)c(-c4cccnc4)c3)cnnc21
- logD [1]: 2.6

Structure (SMILES): CCn1cnc2c(-c3ccc(F)c(-c4ccc(S(=O)(=O)C(C)C)cc4OC)c3)cnnc21
- logD [1]: 3

Structure (SMILES): N#Cc1ccc(Oc2cc(-c3cnnc4c3ncn4C3CC3)ccc2F)nc1
- logD [1]: 2.3

Structure (SMILES): CCOc1cc(S(=O)(=O)CC)ccc1-c1cc(-c2cnnc3c2ncn3CC)ccc1F
- logD [1]: 3.3

Structure (SMILES): CC(C)n1cnc2c(-c3ccc(F)c(Oc4ccc(C#N)cn4)c3)cnnc21
- logD [1]: 2.7

Structure (SMILES): Cc1cc(-c2cc(-c3cnnc4c3ncn4C3CC3)ccc2F)ccn1
- logD [1]: 2.9

Structure (SMILES): CCn1cnc2c(-c3ccc(F)c(-c4ccc(S(=O)(=O)C5CC5)cc4OC)c3)cnnc21
- logD [1]: 2.7

Structure (SMILES): CCn1cnc2c(-c3ccc(F)c(-c4cc5c(cc4OC)C(=O)N(C)C5)c3)cnnc21
- logD [1]: 2.6
- solubility [2]: 15 µM (≈ 6.26 µg/mL)
- Papp [3]: 21 ×10⁻⁶ cm/s
- Vd [4]: 0.55 L/kg
- bioavailability [5]: 76%
- Vd [6]: 2.61 L/kg
- bioavailability [7]: 43%

Structure (SMILES): CCn1cnc2c(-c3ccc(F)c(-c4ccc(S(=O)(=O)CC)cc4Cl)c3)cnnc21
- logD [1]: 3.2

Reference: ChEMBL document CHEMBL4350959, “Design and Identification of a Novel, Functionally Subtype Selective GABAA Positive Allosteric Modulator (PF-06372865)” (J Med Chem, 2019)
